Measured values: ChEMBL document CHEMBL4038284, “Synthesis of novel quinoline-based 4,5-dihydro-1H-pyrazoles as potential anticancer, antifungal, antibacterial and antiprotozoal agents” (Eur J Med Chem, 2017)
In brackets after ≈: the same amount, converted by molar mass.

Legend:
Cryptococcus neoformans [1] = assay: Growth inhibition of Cryptococcus neoformans ATCC 32264 at 7.8 ug/ml incubated for 48 hrs under dark condition by broth microdilution method relative to control; assay type: functional; settings: ATCC 32264, 48 h, read-out: GI
In short: (§1)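 CLSI M27-A3 broth microdilution in RPMI-1640, DMSO ≤1%. Inoculum 1-5 × 10^3 CFU/mL. Incubated 48 h at 30 °C, dark. % inhibition = 100 − (OD405 test − sterility control)/(OD405 growth control − sterility control), with growth and sterility control wells. Triplicate.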

Cryptococcus neoformans [2] = assay: Growth inhibition of Cryptococcus neoformans ATCC 32264 at 125 ug/ml incubated for 48 hrs under dark condition by broth microdilution method relative to control; assay type: functional; settings: ATCC 32264, 48 h, read-out: GI; in short: as §1
Candida albicans [3] = assay: Growth inhibition of Candida albicans ATCC 10231 at 125 ug/ml incubated for 48 hrs under dark condition by broth microdilution method relative to control; assay type: functional; settings: ATCC 10231, 48 h, read-out: GI; in short: as §1
Candida albicans [4] = assay: Growth inhibition of Candida albicans ATCC 10231 at 7.8 ug/ml incubated for 48 hrs under dark condition by broth microdilution method relative to control; assay type: functional; settings: ATCC 10231, 48 h, read-out: GI; in short: as §1
Staphylococcus aureus [5] = assay: Antibacterial activity against methicillin-sensitive Staphylococcus aureus ATCC 25923 after 24 hrs by resazurin dye based microdilution assay; assay type: functional; settings: ATCC 25923, 24 h
In short: (§2)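 MIC taken as the lowest concentration giving visible inhibition and/or by resazurin (1 mg/mL). Gentamicin was the control. Run in duplicate, repeated at least three times.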

Candida albicans [6] = assay: Growth inhibition of Candida albicans ATCC 10231 at 15.62 ug/ml incubated for 48 hrs under dark condition by broth microdilution method relative to control; assay type: functional; settings: ATCC 10231, 48 h, read-out: GI; in short: as §1
Cryptococcus neoformans [7] = assay: Growth inhibition of Cryptococcus neoformans ATCC 32264 at 15.62 ug/ml incubated for 48 hrs under dark condition by broth microdilution method relative to control; assay type: functional; settings: ATCC 32264, 48 h, read-out: GI; in short: as §1
Cryptococcus neoformans [8] = assay: Antifungal activity against Cryptococcus neoformans ATCC 32264 incubated for 48 hrs under dark condition by broth microdilution method; assay type: functional; settings: ATCC 32264, 48 h
In short: (§3)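 CLSI M27-A3 broth microdilution in RPMI-1640, DMSO ≤1%, compounds at 250-0.98 µg/mL final. Inoculum 1-5 × 10^3 CFU/mL. Incubated 48 h at 30 °C in a moist dark chamber, read at OD405. MIC80 and MIC50 taken from % inhibition dose-response curves (mean ± SEM, triplicate). Amphotericin B was the positive control.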

Klebsiella pneumoniae [9] = assay: Antibacterial activity against ESBL positive Klebsiella pneumoniae ATCC 700603 after 24 hrs by resazurin dye based microdilution assay; assay type: functional; settings: Klebsiella pneumoniae, 700603, 24 h; in short: as §2
Cryptococcus neoformans [10] = assay: Growth inhibition of Cryptococcus neoformans ATCC 32264 at 62.5 ug/ml incubated for 48 hrs under dark condition by broth microdilution method relative to control; assay type: functional; settings: ATCC 32264, 48 h, read-out: GI; in short: as §1
Cryptococcus neoformans [11] = assay: Growth inhibition of Cryptococcus neoformans ATCC 32264 at 3.4 ug/ml incubated for 48 hrs under dark condition by broth microdilution method relative to control; assay type: functional; settings: ATCC 32264, 48 h, read-out: GI
Escherichia coli = assay: Antibacterial activity against Escherichia coli ATCC 25922 after 24 hrs by resazurin dye based microdilution assay; assay type: functional; settings: ATCC 25922, 24 h; in short: as §2
Staphylococcus aureus [12] = assay: Antibacterial activity against methicillin-resistant Staphylococcus aureus ATCC 43300 after 24 hrs by resazurin dye based microdilution assay; assay type: functional; settings: ATCC 43300, 24 h
In short: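 Broth microdilution in Mueller Hinton broth, inoculum 5 × 10^5 – 8 × 10^5. Compound stocks diluted in MHB with 5% DMSO and 0.1% Tween 80. Incubation 24 h at 35-37 °C. MIC is the lowest concentration with visible growth inhibition and/or by resazurin (1 mg/mL) read-out. Gentamicin as control. Run in duplicate, replicated at least three times.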

Candida albicans [13] = assay: Growth inhibition of Candida albicans ATCC 10231 at 62.5 ug/ml incubated for 48 hrs under dark condition by broth microdilution method relative to control; assay type: functional; settings: ATCC 10231, 48 h, read-out: GI; in short: as §1
Plasmodium falciparum = assay: Antiplasmodial activity against chloroquine-sensitive Plasmodium falciparum 3D7 assessed as reduction in parasitic LDH activity after 48 hrs by Malstat reagent based […] method; assay type: functional; settings: 3D7, 48 h
In short: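 Unsynchronized P. falciparum 3D7 at 0.5% parasitemia and 1% hematocrit in RPMI with 3% Albumax II. Exposed to 100, 25, 6.25 and 1.56 µg/mL for 48 h at 37 °C under 90% N2/5% CO2/5% O2. After three freeze-thaw cycles, LDH measured with Malstat and NBT/PES, 1 h in the dark, read at 650 nm. IC50 by Probit; triplicate, ≥2 experiments.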

Klebsiella pneumoniae [14] = assay: Antibacterial activity against carbapenemase positive Klebsiella pneumoniae BAA 1705 after 24 hrs by resazurin dye based microdilution assay; assay type: functional; settings: BAA 1705, 24 h; in short: as §2
Candida albicans [15] = assay: Growth inhibition of Candida albicans ATCC 10231 at 31.25 ug/ml incubated for 48 hrs under dark condition by broth microdilution method relative to control; assay type: functional; settings: ATCC 10231, 48 h, read-out: GI; in short: as §1
Neisseria gonorrhoeae = assay: Antibacterial activity against beta lactamase positive Neisseria gonorrhoeae ATCC 31426 by oxidase test; assay type: functional
In short: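 Agar dilution MIC on GC agar with 1% isovitalex containing increasing compound concentrations. Plates inoculated with about 1×10^4 CFU (5 µL). MIC is the lowest concentration that inhibited growth, with growth confirmed by oxidase test. Run in duplicate, repeated at least three times.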

U-937 = assay: Cytotoxicity against human U937 cells after 72 hrs by MTT assay; assay type: cell-based; settings: u-937, 72 h
In short: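 Exponentially growing U-937 at 1 × 10^5 cells/mL in RPMI-1640 with 10% FBS were exposed to 200, 50, 12.5 and 3.125 µg/mL for 72 h at 37 °C, 5% CO2. MTT for 3 h, stopped with isopropanol/SDS, formazan read at 570 nm, blank-corrected. LC50 by Probit from % viability against untreated cells. Triplicate, at least two independent experiments.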

Trypanosoma cruzi = assay: Antitrypanosomal activity against Trypanosoma cruzi Tulahuen intracellular amastigote harboring LacZ infected in human U937 cells after 72 hrs by CPRG/Nonidet reagent based spectrophotometric method; assay type: functional, cell-based; settings: U-937, 72 h
In short: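 U-937 cells at 2.5 × 10^5 cells/mL in RPMI-1640 with 10% serum and 0.1 µg/mL PMA were infected with β-galactosidase-transfected Tulahuen epimastigotes at 5 parasites per cell. Infected cells were exposed to 50, 12.5, 3.125 and 0.78 µg/mL for 72 h. CPRG (100 uM) and 0.1% Nonidet P-40 were added for 3 h, read at 570 nm. EC50 by Probit. Triplicate, at least two experiments; benznidazole as reference.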

Pseudomonas aeruginosa = assay: Antibacterial activity against Pseudomonas aeruginosa ATCC 27853 after 24 hrs by resazurin dye based microdilution assay; assay type: functional; settings: ATCC 27853, 24 h; in short: as §2
Candida albicans [16] = assay: Growth inhibition of Candida albicans ATCC 10231 at 3.4 ug/ml incubated for 48 hrs under dark condition by broth microdilution method relative to control; assay type: functional; settings: ATCC 10231, 48 h, read-out: GI
Leishmania panamensis = assay: Antileshmanial activity against EpiR/GFP fused Leishmania panamensis MHOM/CO/87/UA140 intracellular amastigotes infected in human […] cells after 72 hrs by flow cytometric method; assay type: functional, cell-based; settings: MHOM/CO/87/UA140, 72 h
In short: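 PMA-treated U-937 cells (3 × 10^5 cells/mL) infected with stationary-phase GFP L. panamensis promastigotes (15:1), 3 h at 34 °C, then washed. After 24 h, compounds added at 50, 12.5, 3.125 and 0.78 µg/mL for 72 h at 37 °C. EC50 by Probit; triplicate, two experiments.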

Staphylococcus aureus [17] = assay: Antibacterial activity against vancomycin-intermediate Staphylococcus aureus after 24 hrs by resazurin dye based microdilution assay; assay type: functional; in short: as §2
Cryptococcus neoformans [18] = assay: Growth inhibition of Cryptococcus neoformans ATCC 32264 at 250 ug/ml incubated for 48 hrs under dark condition by broth microdilution method relative to control; assay type: functional; settings: ATCC 32264, 48 h, read-out: GI; in short: as §1
Candida albicans [19] = assay: Growth inhibition of Candida albicans ATCC 10231 at 250 ug/ml incubated for 48 hrs under dark condition by broth microdilution method relative to control; assay type: functional; settings: ATCC 10231, 48 h, read-out: GI; in short: as §1
Candida albicans [20] = assay: Antifungal activity against Candida albicans ATCC 10231 incubated for 48 hrs under dark condition by broth microdilution method; assay type: functional; settings: ATCC 10231, 48 h; in short: as §3
Cryptococcus neoformans [21] = assay: Growth inhibition of Cryptococcus neoformans ATCC 32264 at 31.25 ug/ml incubated for 48 hrs under dark condition by broth microdilution method relative to control; assay type: functional; settings: ATCC 32264, 48 h, read-out: GI; in short: as §1

| SMILES | inhibition of growth at 7.8 µg/mL (Cryptococcus neoformans [1]) [%] | inhibition of growth at 125 µg/mL (Cryptococcus neoformans [2]) [%] | inhibition of growth at 125 µg/mL (Candida albicans [3]) [%] | inhibition of growth at 7.8 µg/mL (Candida albicans [4]) [%] | MIC (Staphylococcus aureus [5]) [µg/mL] | inhibition of growth at 15.62 µg/mL (Candida albicans [6]) [%] | inhibition of growth at 15.62 µg/mL (Cryptococcus neoformans [7]) [%] | MIC50 (Cryptococcus neoformans [8]) [µg/mL] | MIC80 (Cryptococcus neoformans [8]) [µg/mL] | MIC (Klebsiella pneumoniae [9]) [µg/mL] | inhibition of growth at 62.5 µg/mL (Cryptococcus neoformans [10]) [%] | inhibition of growth at 3.4 µg/mL (Cryptococcus neoformans [11]) [%] | MIC (Escherichia coli) [µg/mL] | MIC (Staphylococcus aureus [12]) [µg/mL] | inhibition of growth at 62.5 µg/mL (Candida albicans [13]) [%] | EC50 (Plasmodium falciparum) [µg/mL] | MIC (Klebsiella pneumoniae [14]) [µg/mL] | inhibition of growth at 31.25 µg/mL (Candida albicans [15]) [%] | MIC (Neisseria gonorrhoeae) [µg/mL] | LC50 (U-937) [µg/mL] | other results |
| --- | --- | --- | --- | --- | --- | --- | --- | --- | --- | --- | --- | --- | --- | --- | --- | --- | --- | --- | --- | --- | --- |
| Clc1ccc(N2N=C(c3ccc(Br)cc3)CC2c2cccc(Nc3ccnc4cc(Cl)ccc34)c2)cc1 (stereo not given) | 0 | 23 | 23.4 | 6.28 | > 1000 | 6.77 | 0.14 | ≥ 250 | ≥ 250 | > 1000 | 17.8 | 0 | > 1000 | > 1000 | 13.7 | 10.3 (≈ 17.4 µM) | > 1000 | 7.39 | > 1000 | 35.7 (≈ 60.7 µM) | EC50 (Trypanosoma cruzi): 29.5 µg/mL (≈ 50.1 µM); MIC (Pseudomonas aeruginosa): > 1000 µg/mL; inhibition of growth at 3.4 µg/mL (Candida albicans [16]): 3.47%; EC50 (Leishmania panamensis): 16 µg/mL (≈ 27.2 µM); MIC (Staphylococcus aureus [17]): > 1000 µg/mL; inhibition of growth at 250 µg/mL (Cryptococcus neoformans [18]): 27.5%; inhibition of growth at 250 µg/mL (Candida albicans [19]): 39.6%; MIC50 (Candida albicans [20]): ≥ 250 µg/mL; MIC80 (Candida albicans [20]): ≥ 250 µg/mL; inhibition of growth at 31.25 µg/mL (Cryptococcus neoformans [21]): 17% |
| Cc1ccc(C2=NN(c3cc(Cl)cc(Cl)c3)C(c3cccc(Nc4ccnc5cc(Cl)ccc45)c3)C2)cc1 (stereo not given) | 1.15 | 15.3 | 3.88 | 0 | > 1000 | 0 | 1.85 | ≥ 250 | ≥ 250 | > 1000 | 8.02 | 0 | > 1000 | > 1000 | 0 | 65.2 (≈ 117 µM) | > 1000 | 0 | > 1000 | > 200 | EC50 (Trypanosoma cruzi): 49.2 µg/mL (≈ 88.3 µM); MIC (Pseudomonas aeruginosa): > 1000 µg/mL; inhibition of growth at 3.4 µg/mL (Candida albicans [16]): 0%; EC50 (Leishmania panamensis): 18.1 µg/mL (≈ 32.5 µM); MIC (Staphylococcus aureus [17]): > 1000 µg/mL; inhibition of growth at 250 µg/mL (Cryptococcus neoformans [18]): 40.9%; inhibition of growth at 250 µg/mL (Candida albicans [19]): 17.9%; MIC50 (Candida albicans [20]): ≥ 250 µg/mL; MIC80 (Candida albicans [20]): ≥ 250 µg/mL; inhibition of growth at 31.25 µg/mL (Cryptococcus neoformans [21]): 6.71% |
